Publication PMC3825517 (Nature structural & molecular biology, 2013)

Experiments:
DinF-BH [1] = biological target: T1, DinF-BH (Halalkalibacterium halodurans, UniProt Q9KAX3); experiment: Fluorescence polarization assay of R6G binding to purified DinF-BH; design: species or system Bacillus halodurans
T1 sequence (Q9KAX3 1-464): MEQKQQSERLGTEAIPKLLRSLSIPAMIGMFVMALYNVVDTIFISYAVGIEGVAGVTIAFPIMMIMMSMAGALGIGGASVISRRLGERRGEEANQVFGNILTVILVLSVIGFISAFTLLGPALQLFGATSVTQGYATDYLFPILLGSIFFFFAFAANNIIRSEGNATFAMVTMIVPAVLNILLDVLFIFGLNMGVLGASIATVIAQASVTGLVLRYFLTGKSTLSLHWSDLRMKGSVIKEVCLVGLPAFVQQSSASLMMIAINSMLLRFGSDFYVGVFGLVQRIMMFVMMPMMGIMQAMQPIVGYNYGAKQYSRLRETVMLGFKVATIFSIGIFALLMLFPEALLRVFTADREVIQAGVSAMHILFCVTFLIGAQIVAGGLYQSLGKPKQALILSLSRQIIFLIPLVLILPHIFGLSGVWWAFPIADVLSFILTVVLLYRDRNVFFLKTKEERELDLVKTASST

DinF-BH D40N mutant = biological target: T2, DinF-BH D40N mutant (Halalkalibacterium halodurans, UniProt Q9KAX3, D40N); experiment: Fluorescence polarization assay of R6G binding to purified D40N mutant; design: species or system Bacillus halodurans
T2 sequence (Q9KAX3 1-464 D40N): T1 sequence (Q9KAX3 1-464)
How it was run: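 Each protein concentration was read after a 10-min incubation. Kd comes from the binding isotherm, three titrations, SD. For pH dependence the binding solutions spanned pH 5.5–9.0, fitted to Kd = (1 + [H+]/Ki)Kmin.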

DinF-BH [2] = biological target: T1, DinF-BH; experiment: Fluorescence measurement of H+-release upon drug binding; type: biochemical, Bacillus halodurans; conditions: 4 μM protein, 250 μM TPP, fluoresceine pH indicator, repeated three times
How it was run: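 Purified transporter was dialysed against 10% (vol/vol) glycerol, 50 mM NaCl and 0.03% (wt/vol) DDM, then diluted to 4 μM in the same buffer with 2 μM fluoresceine as pH indicator. The sample was stirred, and fluorescence was read at excitation 494 nm and emission 521 nm. TPP was added to 250 μM. Three repeats.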

DinF-BH [3] = biological target: T1, DinF-BH; experiment: Drug-H+ antiport assay in everted membrane vesicles containing DinF-BH; type: biochemical, Bacillus halodurans; conditions: 250 μM TPP, acridine orange fluorescence
NorM-NG = experiment: Drug-H+ antiport assay in everted membrane vesicles containing NorM-NG; type: biochemical, Neisseria gonorrhoeae; conditions: 250 μM TPP, acridine orange fluorescence

CC/N=c1\cc2oc3cc(NCC)c(C)cc3c(-c3ccccc3C(=O)OCC)c-2cc1C [R6G, rhodamine 6G]
Kd (DinF-BH [1]): 3.1 ± 0.4 µM
Kd (DinF-BH D40N mutant): 107 ± 4.1 µM

C(=NC1CCCCC1)=NC1CCCCC1 [dicyclohexylcarbodiimide]
effect of treatment of DinF-BH on the binding of R6G (DinF-BH [1]; treatment of DinF-BH with the chemical): abolished the binding of R6G

c1ccc([P+](c2ccccc2)(c2ccccc2)c2ccccc2)cc1 [TPP, tetraphenylphosphonium]
stoichiometry of H+ released per DinF-BH upon drug binding (DinF-BH [2]): 1.00 ± 0.07 H^+ per DinF-BH
H+ efflux (fluorescence dequenching) on addition of substrate, DinF-BH vesicles (DinF-BH [3]): elicited efflux of H^+
H+ efflux (fluorescence dequenching) on addition of substrate, NorM-NG vesicles (NorM-NG): no response
